ChEMBL document CHEMBL1139389, “Discovery of the Poly(ADP-ribose) polymerase (PARP) inhibitor 2-[(R)-2-methylpyrrolidin-2-yl]-1H-benzimidazole-4-carboxamide (ABT-888) for the treatment of cancer” (J Med Chem, 2009)

Assays:
[1] = Oral bioavailability in CD1 mouse at 10 mg/kg; assay type: ADME, organism-based; settings: in vivo
Outline: (§1)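 Mouse PK: oral dose 10 mg/kg in 2.5% EtOH, 1 drop Tween-80, 25% PEG400 in PBS; iv dose 3 mg/kg in 2.5% EtOH, 5% DMSO, 1 drop Tween-80, 25% PEG400 in PBS. Oral bioavailability, iv half-life, oral AUC and Cmax derived from plasma profiles.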

[2] = Half life in CD1 mouse at 3 mg/kg, iv; assay type: ADME, organism-based; set-up: dose 3 mg/kg, route intravenous; settings: in vivo; outline: as §1
[3] = AUC in CD1 mouse at 10 mg/kg, po; assay type: ADME, organism-based; set-up: dose 10 mg/kg, route oral; settings: plasma; outline: as §1
[4] = Cmax in CD1 mouse at 10 mg/kg, po; assay type: ADME, organism-based; set-up: dose 10 mg/kg, route oral; settings: in vivo; outline: as §1
[5] = molecular target: Poly [ADP-ribose] polymerase 2 (Homo sapiens, UniProt Q9UGN5); assay: Inhibition of human recombinant PARP2
Sequence of Poly [ADP-ribose] polymerase 2 (Q9UGN5 whole entry): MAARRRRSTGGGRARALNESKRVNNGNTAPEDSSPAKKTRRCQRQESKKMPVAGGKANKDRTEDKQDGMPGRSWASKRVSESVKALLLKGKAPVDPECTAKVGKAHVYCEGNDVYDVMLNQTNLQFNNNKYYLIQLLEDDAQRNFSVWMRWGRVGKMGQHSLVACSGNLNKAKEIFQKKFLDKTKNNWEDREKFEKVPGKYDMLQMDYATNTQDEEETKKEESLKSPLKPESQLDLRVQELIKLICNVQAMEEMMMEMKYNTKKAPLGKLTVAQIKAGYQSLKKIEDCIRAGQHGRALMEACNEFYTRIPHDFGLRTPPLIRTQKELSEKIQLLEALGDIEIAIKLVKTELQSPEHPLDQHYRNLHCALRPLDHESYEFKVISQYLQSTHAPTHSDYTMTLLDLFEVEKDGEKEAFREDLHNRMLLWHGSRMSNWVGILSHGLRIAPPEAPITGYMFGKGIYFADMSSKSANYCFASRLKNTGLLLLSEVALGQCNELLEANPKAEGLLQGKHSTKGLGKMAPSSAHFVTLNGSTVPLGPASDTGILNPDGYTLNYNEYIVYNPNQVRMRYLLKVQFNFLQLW

**Q.** Which bioavailability [1] does the source give for CC1(c2nc3c(C(N)=O)cccc3[nH]2)CCCCN1 (stereo not given) here?
**A.** 93%

**Q.** What about the half-life [2] of the same molecule?
**A.** 1.5 h

**Q.** And the AUC [3]?
**A.** 1500 ng·h/mL

**Q.** And the Cmax [4]?
**A.** 500 ng/mL

**Q.** For CC1(c2nc3c(C(N)=O)cccc3[nH]2)CCNC1 (stereo not given), which Ki [5] is on record?
**A.** 2 nM
